According to the array DNA melting data of Ke et al. (doi:10.1101/2024.01.08.574731):

Columns and labels:
[1] = folding enthalpy; higher = less favourable; fluorescence melt of hairpins on a sequencing array, two-state fit; settings: sodium 0.088 M
In short: (§1)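 Hairpins were imaged by Cy3 fluorescence on a sequenced MiSeq flow cell with annealed Cy3 and quencher oligos, in 50 mM Na-HEPES pH 8.0, 25 mM NaCl, in 2.5 °C steps up to 60 °C. Bootstrapped two-state fits of normalised signals gave melting temperature and folding enthalpy. Four replicates were combined by inverse variance, and fitted temperatures were raised by 9.35 °C to match UV melts.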

[2] = melting temperature; fluorescence melt of hairpins on a sequencing array, two-state fit, raised by 9.35 °C to match UV melts; settings: sodium 0.088 M
In short: as §1

Sequence	folding enthalpy [1] [kcal/mol]	Tm [2] [°C]
GATCATGGCAATGATC ((((((....))))))	-41.9	56.7
GTCCGCGAAAGCGTTGAC ((((((....)))..)))	-14.4	36.8
GTCCAGGGAAACCTGGGC (.(((((....))))).)	-33.1	56.5
GCTATGCGAAAGCATGGC ((.((((....)))).))	-32	65
GTTGATGGAAACGTCAAC (((((.(....).)))))	-42.9	47.1
GATCAATAGTTGATC ((((((...))))))	-26.2	40.5
GACTGGGGAAACTCAGTC (((((.(....).)))))	-40.5	49.9
GGTCCTGGAAACAGAACC (((.(((....))).)))	-29.7	38.9
GCAAAGCGAAAGCTTAGC ((.((((....)))).))	-19	57.2
GATCTGCTTCAGATC ((((((...))))))	-36.6	48.7
GACATTGGAAACAATGTC (((((((....)))))))	-44.1	56.6
GGCCTCGAAAGAGGCGCC ((((((....)))..)))	-6.36	66.5
GGCGATCGAAAGATTGCC (((.(((....))).)))	-46.7	62.9
GTATATCCGAAAGGATAC (((..(((....))))))	-12.4	34.7
GCTGGACGAAAGTCGAGC (((.(((....))).)))	-44.2	56.2
GGGGTTGGAAACAGCCCC ((((.((....)).))))	-44.7	57.9
GCAGCCGGAAACAGCTGC (((((.(....).)))))	-40.9	55.7
GGCGTCGAAAGACTAGCC ((((((....)))..)))	-34	54.5
GTATCTGAAAAGATAC ((((((....))))))	-33.2	49.2
GCCCGGGGAAACCCGGAC (.(((((....))))).)	-13.4	51.3
GCACCAGGAAACCAGTGC ((((..(....)..))))	-30.5	39
GGTTACGGAAACGTAATC (.(((((....))))).)	-30.5	45.5
GATCCCCCTCGGGATC ((((((....))))))	-34	58.2

Sequence	folding enthalpy [1] [kcal/mol]	Tm [2] [°C]
GACCGCGGAAACGTGGTC ((((.((....)).))))	-44.8	62.8
GAGGGTGGAAACACCCTC (((((((....)))))))	-35	68.7
GATCCAATTGTGGATC ((((((....))))))	-32.7	49.6
GATCTCTGTGAGATC ((((((...))))))	-42.6	54.9
GACCGGGGAAACCCGATC ((.((((....)))).))	-19.9	44
GATCACGTGAGTGATC ((((((....))))))	-28.4	69.2
GTCACAGGAAACTACGAC (((..((....))..)))	-21.8	28.4
GGATGGACGAAAGTCTCC (((..(((....))))))	-13.6	32.5
GAGGGTGGAAACGTCCTC ((((..(....)..))))	-23.9	35.1
GCCTGTGGAAACGTAGGC ((((..(....)..))))	-28	48.2
GGATCAGGAAACTGATTC (.(((((....))))).)	-31.1	44.4
GATCCCGACCGGGATC ((((((....))))))	-37.5	66.5
GACCAGCCGAAAGGCGTC (((..(((....))))))	-7.85	34.5
GGGCGCTCGAAAGAGCCC (((..(((....))))))	-14	56.9
GCAGTGCGAAAGCTCTGC ((((.((....)).))))	-40.3	65.8
GCTTCGCGAAAGCGATGC ((.((((....)))).))	-17.4	65.7
GCGACCGAAAGGTTCCGC ((((((....)))..)))	-18.8	43.5
GGGCTAGCGAAAGCTCCC (((..(((....))))))	-15.1	38.8
GGAGGTGGAAACGCCTTC (.(((.(....).))).)	-26.2	48.5
GCCAGTCGAAAGACGGGC (((.(((....))).)))	-35	68.6
GCGGTCCACCGC ((((....))))	-26.2	68.5
GATCGCGAAAGCGGCATC ((((((....)))..)))	-7.52	32.1
GGGAGAGGAAACTCCCCC (((.(((....))).)))	-17.8	49.4

Sequence	folding enthalpy [1] [kcal/mol]	Tm [2] [°C]
GACTTGGGAAACCAAGTC (((((((....)))))))	-35.8	62.3
GGTGTCGAAAGACAGACC ((((((....)))..)))	-15.1	44
GTGCGTGGAAACACGCGC (.(((((....))))).)	-18	65.9
GATCGCTAGAGCGATC ((((((....))))))	-34.2	67.6
GTTGTTCCGAAAGGAAAC (((..(((....))))))	-20.5	49.1
GAGCAACCGAAAGGTCTC (((..(((....))))))	-13.1	30.1
GCAGCGCGAAAGCAATGC (((..((....))..)))	-25.3	54.9
GATCATGGTAATGATC ((((((....))))))	-41.1	56.2
GCGGGATCCGC ((((...))))	-17.1	59.2
GAAGACCGAAAGGTATTC (((.(((....))).)))	-32.5	50.8
GCTCAGCGAAAGCCGAGC ((((.((....)).))))	-28.1	63.5
GGTCCTCGAAAGAGAACC (((.(((....))).)))	-32.2	46.8
GGTATAACGAAAGTTACC (((..(((....))))))	-13.7	37.8
GTCACCGAAAGGTGGGAC ((((((....)))..)))	-9.56	39
GGTGACGAAAGTCCTACC ((((((....)))..)))	-13.8	33.5
CGCGACGGAAACGTTGCG (((.(((....))).)))	-54.2	61
GTATCGGGAAACCGGTAC (((.(((....))).)))	-32	48.9
GATCTCTGAGAGATC ((((((...))))))	-32.5	52.1
GGAGCAGGAAACCACTCC ((((..(....)..))))	-11.5	27.1
GCTCCCGAAAGGGGAAGC ((((((....)))..)))	-19.2	50
GCGAGATATCGC ((((....))))	-24.3	56.9
GCGGGTGGAAACGCCTGC ((.((.(....).)).))	-28	51.7
GACTTCCGAAAGGACGTC (((.(((....))).)))	-32.3	48.9
